Assay results from different studies.
Protocols differ between the studies behind these lines.
UGT2B7: UDP-glucuronosyltransferase 2B7 (UGT2B7, Homo sapiens, UniProt P16662)

The CC50 of `CCOC(=O)CC1SC(=NN=Cc2ccc(OC)cc2)NC1=O` (stereo not drawn) is reported as 399 µM (LLC-MK2; cell growth or viability, MTT; 96 h, pH 7.2).
For `COc1cccc(OC)c1-c1cc(C(=O)NC2(C(=O)O)C3CC4CC(C3)CC2C4)nn1-c1ccc(C(=O)N(C)CCCN(C)CCCN(C)C(=O)CN2CCN(CC(=O)[O-])CCN(CC(=O)[O-])CCN(CC(=O)[O-])CC2)cc1C(C)C.[177Lu+3]` (stereo not drawn), the tracer uptake was 3.1 %ID/g (HT-29; liver; intravenous, 4 h, tumour-bearing).
With `C[C@H](O)c1cc(C(=O)N[C@@H](C)Cn2ccc(-c3ccc(C#N)c(Cl)c3)n2)n[nH]1` the IC50 was > 100 µM (UGT2B7; enzyme activity, inhibitor; human, liver microsomes).
For `CCOC(=O)CC1SC(=NN=Cc2ccccc2OC)NC1=O` (stereo not drawn), the CC50 was 539 µM (LLC-MK2; cell growth or viability, MTT; 96 h, pH 7.2).
The MRT(0-inf) of `CCc1cc(C(=O)NC)c2nccc(N3CCc4c(cc(Cn5ccnc5)cc4-c4cn(C)nc4C(F)(F)F)C3=O)c2c1` is reported as 24 min (male Sprague-Dawley rat, plasma; intravenous, 3 mg/kg).
`CCOC(=O)c1csc(NN=Cc2ccccc2Br)n1` gave a CC50 of 252 µM (LLC-MK2; cell growth or viability, MTT; 96 h, pH 7.2).
`O=C(Nc1cc(F)c(F)c(F)c1)c1ccc(F)c(S(=O)(=O)NCc2cccc(B(O)O)c2)c1` has an MRT(0-inf) of 49.8 min (male Sprague-Dawley rat, plasma; intravenous, 2 mg/kg).
With `CC(=O)OC1c2c(ccc3ccc(=O)oc23)OC(C)(C)C1OC(=O)C(C)(O)C(C)O` (stereo not drawn) the IC50 was 31.8 µM (RD; cell growth or viability, WST-1).
`C=C1CCC2C(C)(CO)C(=O)CCC2(C)C1CCC1=CCOC1=O` (stereo not drawn) has an inhibition of 94% (UGT2B7; enzyme activity, inhibitor; 100 µM).
For `CC1(C)CC[C@]2(C)CC[C@]3(C)[C@H]4CC=C5[C@@H](CC[C@H](O)C5(C)C)[C@]4(C)CC[C@@]3(C)[C@@H]2C1`, the IC50 was 79.8 µM (RD; cell growth or viability, WST-1).
`CC(C)n1cc(C#N)c2cc(-n3cc(C(=O)O)cn3)ccc21` gave a Tmax of 162 min (human, plasma; oral, 200 mg, single dose, fasted, healthy volunteers).
`COc1cc(OC)cc(N(CCNC(C)C)c2ccc3ncc(-c4cnn(C)c4)nc3c2)c1` gave a Papp of 19.8 ×10⁻⁶ cm/s (LLC-PK1; Caco-2).
